Bioassay records deposited in PubChem by several laboratories.
RanGTP-Impb inh = inhibitors of RanGTP-importin-beta interaction, primary screen, biochemical, FRET, CFP-Ran, YFP-importin-beta, homogeneous; cell-free CFP-Ran/YFP-importin-beta FRET ratio; inhibition, % (test concentration not listed); 1.1% of 300,000 active; AID 2216;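 active means more than half of the replicate wells show a fall in the fluorescence ratio signal beyond about 16%, limit read from the data, passing the limit was not always enough; inconclusive means exactly half of the replicate wells pass the set limit; inactive means fewer than half of replicates pass the limit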
Runt-CBFb FRET = blocks binding of human RUNX1 Runt domain to CBFb; Cerulean-Runt/Venus-CBFb FRET ratio 530/480, 1 h; AID 1496; 0.46% of 220,000 active; Q01196+Q13951; inhibition, % at 20 µM;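 active means inhibition over about 50% at 20 µM in the single-dose screen, limit read from the data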
Target sequence (Q01196 whole entry, looked up, the tested form may be a part): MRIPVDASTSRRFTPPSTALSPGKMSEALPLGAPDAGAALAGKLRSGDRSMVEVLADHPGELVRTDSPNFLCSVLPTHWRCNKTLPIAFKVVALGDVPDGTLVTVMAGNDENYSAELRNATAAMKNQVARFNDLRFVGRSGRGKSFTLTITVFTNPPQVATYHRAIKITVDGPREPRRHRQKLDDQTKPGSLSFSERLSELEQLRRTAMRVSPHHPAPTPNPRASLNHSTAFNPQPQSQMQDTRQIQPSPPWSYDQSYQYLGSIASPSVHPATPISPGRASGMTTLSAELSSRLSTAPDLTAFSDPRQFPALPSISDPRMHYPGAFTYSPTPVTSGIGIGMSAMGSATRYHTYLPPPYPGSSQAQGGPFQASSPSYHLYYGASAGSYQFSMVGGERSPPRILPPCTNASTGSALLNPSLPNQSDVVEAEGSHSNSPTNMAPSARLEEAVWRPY
Target sequence (Q13951 whole entry, looked up, the tested form may be a part): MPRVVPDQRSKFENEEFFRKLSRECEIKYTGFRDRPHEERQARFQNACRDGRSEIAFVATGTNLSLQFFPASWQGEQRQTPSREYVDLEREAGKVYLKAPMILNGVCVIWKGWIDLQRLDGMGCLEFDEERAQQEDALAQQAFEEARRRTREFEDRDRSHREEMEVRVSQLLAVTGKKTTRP
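Measured by: fluorescence energy transfer, 422 nm excitation, 530/480 nm emission; test system: Cerulean-tagged RUNX1 Runt domain (FRET donor) fusion protein; buffer or medium: Tris pH 7.5 buffer with BSA; compound: one dose, 20 µM compound, 1% DMSO; times: two 1 h room-temperature incubations shielded from light; benchmarks: unlabeled CBFb 5 µM, positive control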
Tb hexokinase = T. brucei hexokinase 1 inhibition; AID 1430; inhibition, % at 10 µM; 0.11% of 220,000 active; recombinant TbHK1, G6PDH-coupled NADH A340;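 active means inhibition of 50% or more in the single-dose primary screen; inactive means inhibition below 50%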
14-3-3 Bad inh = disrupts binding of bovine 14-3-3 zeta to phospho-Bad peptide; P63103; TR-FRET 14-3-3zeta/Dy647-pBad peptide displacement, 1 h; inhibition, % at 21.7 µM; 0.71% of 220,000 active; AID 781;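 active means inhibition above about 70%, limit read from the data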
Runt-SMMHC FRET = Runt domain-CBFb-SMMHC interaction inhibition; Q01196+Q13951; Cerulean-Runt/Venus-CBFb-SMMHC FRET ratio 530/480, 1 h; inhibition, % at 20 µM; 0.74% of 220,000 active;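 active means mean inhibition across duplicate retests at 20 µM reaching about 50%, limit read from the data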;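 further: inhibitors lower the FRET ratio by blocking Runt binding to CBFb-SMMHC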
Hck Nef HTS = inhibitors of human Hck kinase activated by Nef; P08631; Recombinant Hck-YEEI plus Nef, Z-Lyte FRET kinase assay; inhibition, % at 20 µM; 0.68% of 220,000 active;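 active means Hck-Nef kinase inhibition above about 50%, limit read from the data; inactive means inhibition below that limit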
A number is an active result; [ ] = another dose, or the depositor's remark. The list is not random: actives were taken first. Their share in the collection is about 2.2%.

`CCNC(=O)/C(C#N)=C/c1c(N2CCN(C)CC2)nc2c(C)cccn2c1=O` gave RanGTP-Impb inh inactive.
CN(C)c1ccc(CNCCC2(O)CCOC(C)(C)C2)cc1 (stereo not given) was read as Runt-CBFb FRET inactive, Tb hexokinase inactive, 14-3-3 Bad inh 74.7, Runt-SMMHC FRET inactive and Hck Nef HTS inactive.
N=c1c(C(=O)NCCc2ccccc2)cc2c(=O)n3ccccc3nc2n1CCCN1CCOCC1 was read as RanGTP-Impb inh 175.
O=C(O)C1Cc2ccccc2CN1S(=O)(=O)/C=C/c1ccccc1 (stereo not given) was read as RanGTP-Impb inh inactive, Runt-CBFb FRET inactive, Tb hexokinase inactive, 14-3-3 Bad inh 85.6, Runt-SMMHC FRET inactive and Hck Nef HTS inactive.
`COc1cccc(-c2nc(-c3ccc4c(c3)-c3ccccc3S4(=O)=O)c(-c3ccccc3)[nH]2)c1OC` gave RanGTP-Impb inh 15.5, Runt-CBFb FRET inactive, Tb hexokinase inactive, 14-3-3 Bad inh inactive and Hck Nef HTS inactive.
`CCNC(=O)/C(C#N)=C/c1c(N2CCN(c3cccc(Cl)c3)CC2)nc2c(C)cccn2c1=O` gave RanGTP-Impb inh inactive.
For CCCn1c2ccccc2c2cnn(CC(=O)NCCN(C)C)c(=O)c21 the results were RanGTP-Impb inh 20.
Screening COc1cccc(CNc2ccc(F)c(Cl)c2)c1O returned RanGTP-Impb inh inactive, Tb hexokinase inactive, 14-3-3 Bad inh inactive and Hck Nef HTS inactive.
Screening O=[N+]([O-])c1cccnc1NCc1cccs1 returned RanGTP-Impb inh inconclusive, Runt-CBFb FRET inactive, Tb hexokinase inactive, 14-3-3 Bad inh inactive, Runt-SMMHC FRET inactive and Hck Nef HTS inactive.
`Cc1cc(N2C(=O)C(O)=C(C(=O)c3cc4ccccc4o3)C2c2ccc(Cl)cc2)no1` (stereo not given) gave RanGTP-Impb inh inactive.
O=c1oc2c(CN3CCCCC3)c(O)ccc2cc1-c1nc2ccccc2[nH]1 was read as Runt-CBFb FRET inactive and Runt-SMMHC FRET 57.4.
`CCCNC(=O)c1csc(Nc2cccc3ccccc23)n1` gave RanGTP-Impb inh inactive.
`COc1cccc(OCC(=O)Nc2c3c(nn2-c2ccccc2)CS(=O)(=O)C3)c1` gave RanGTP-Impb inh inactive.
C=CCOc1c(Br)cc(C2C3=C(CCCC3=O)N(C)C3=C2C(=O)CCC3)cc1OCC was read as RanGTP-Impb inh 101, Runt-CBFb FRET 96, Tb hexokinase inactive, 14-3-3 Bad inh inactive and Hck Nef HTS 53.
For Cc1ccc(C(=O)N2CCN(S(=O)(=O)c3ccccc3)CC2)s1 the results were RanGTP-Impb inh inactive.
`CC1C/C(=C/c2ccco2)C(=O)/C(=C/c2ccco2)C1` (stereo not given) gave RanGTP-Impb inh inactive, Runt-CBFb FRET inactive, Tb hexokinase inactive, 14-3-3 Bad inh inactive, Runt-SMMHC FRET inactive and Hck Nef HTS 66.6.
`CC(C)Sc1cc(N2CCOCC2)nc(-c2ccc(Cl)cc2)n1` gave RanGTP-Impb inh inactive, Runt-CBFb FRET inactive, Tb hexokinase inactive, 14-3-3 Bad inh inactive, Runt-SMMHC FRET inactive and Hck Nef HTS inactive.
`COc1ccc([N+](=O)[O-])cc1NC(=O)c1ccc(Br)s1` gave RanGTP-Impb inh inactive, Runt-CBFb FRET inactive, Tb hexokinase inactive, 14-3-3 Bad inh 74.2, Runt-SMMHC FRET inactive and Hck Nef HTS 78.7.
`O=c1ccc(-c2ccc(S(=O)(=O)Nc3ccccc3Cl)o2)n[nH]1` gave RanGTP-Impb inh inactive.
Screening O=Cc1cn(CC(=O)N2CCc3ccccc32)c2ccccc12 returned RanGTP-Impb inh inactive, Runt-CBFb FRET inactive, Tb hexokinase inactive, 14-3-3 Bad inh inactive, Runt-SMMHC FRET inactive and Hck Nef HTS inactive.
Screening O=C(c1ccc2ccccc2n1)N1CCN(c2ccccc2)CC1 returned RanGTP-Impb inh inactive, Runt-CBFb FRET inactive, Tb hexokinase inactive, 14-3-3 Bad inh inactive, Runt-SMMHC FRET inactive and Hck Nef HTS inactive.
Screening COCCn1c(=NC(=O)c2ccc3c(c2)OCO3)c(C#N)cc2c(=O)n3cccc(C)c3nc21 returned RanGTP-Impb inh 43.0, Runt-CBFb FRET 105.2, Tb hexokinase inactive, 14-3-3 Bad inh inactive, Runt-SMMHC FRET 118.2 and Hck Nef HTS inactive.
`O=C(O)c1cc(-c2ccc(/C=C3\NC(=O)N(c4ccccc4)C3=O)o2)ccc1Cl` gave RanGTP-Impb inh inactive, Runt-CBFb FRET inactive, Tb hexokinase inactive, 14-3-3 Bad inh inactive, Runt-SMMHC FRET 82.5 and Hck Nef HTS inactive.
`CCOC(=O)c1c2ccc(OCC(=O)N/N=C/c3ccc(Cl)cc3)cc2n2ccccc12` gave RanGTP-Impb inh 41, Tb hexokinase inactive, 14-3-3 Bad inh inactive, Runt-SMMHC FRET inactive and Hck Nef HTS inactive.
CCOC(=O)C1CCCN(c2nc3c(C)cccn3c(=O)c2/C=C(\C#N)C(=O)NCc2ccco2)C1 (stereo not given) was read as RanGTP-Impb inh inactive, Runt-CBFb FRET 121, Tb hexokinase inactive, 14-3-3 Bad inh inactive, Runt-SMMHC FRET inactive and Hck Nef HTS inactive.
`COc1ccc([N+](=O)[O-])cc1NC(=O)Cc1ccccc1Cl` gave RanGTP-Impb inh inactive, Runt-CBFb FRET inactive, Tb hexokinase inactive, 14-3-3 Bad inh inactive, Runt-SMMHC FRET inactive and Hck Nef HTS inactive.
For CN1CCN(C2=C(Cl)C(=O)C(c3cnc(N4CCCCC4)s3)=C(Cl)C2=O)CC1 the results were RanGTP-Impb inh inactive, Runt-CBFb FRET inactive, Tb hexokinase inactive, 14-3-3 Bad inh 82.5[fluorescence artefact?], Runt-SMMHC FRET inactive and Hck Nef HTS inactive.
COc1cccc(/C(O)=C2/C(=O)C(=O)N(c3cc(C)on3)C2c2cccs2)c1 (stereo not given) was read as RanGTP-Impb inh inactive, Runt-CBFb FRET 77, Tb hexokinase inactive, 14-3-3 Bad inh inactive, Runt-SMMHC FRET 145 and Hck Nef HTS inactive.
Screening O=C1/C(=C\c2ccco2)CCC/C1=C\c1ccco1 returned RanGTP-Impb inh inactive, Runt-CBFb FRET inactive, Tb hexokinase inactive, 14-3-3 Bad inh inactive, Runt-SMMHC FRET inactive and Hck Nef HTS inactive.
COc1cc(OC)cc(C(=O)c2c(C)c(C#N)c3ccccn23)c1 was read as RanGTP-Impb inh inactive.
Screening CN(C)c1nc(Nc2ccccc2)nc(N(C)C)n1 returned RanGTP-Impb inh inactive, Runt-CBFb FRET inactive, Tb hexokinase inactive, 14-3-3 Bad inh 80, Runt-SMMHC FRET inactive and Hck Nef HTS inactive.
`COc1ccc(C(=O)Nc2ccc(Cl)cc2C(=O)NCc2ccco2)cc1` gave RanGTP-Impb inh inactive, Runt-CBFb FRET inactive, Tb hexokinase inactive, 14-3-3 Bad inh inactive, Runt-SMMHC FRET inactive and Hck Nef HTS inactive.
